{"source": "paper PMC11062580", "about": "(Science Advances, 2024)", "key": {"[1]": {"system": "tau aggregation", "settings": "phase 2 (curcumin) and phase 3 (methylene blue/LMTX) trials; cited from earlier work"}, "[2]": {"system": "tau K18^+ fibrils", "assay": "TEM of tau K18+ aggregation with inhibitor", "type": "biochemical", "settings": "20 μM tau K18+, 48 h; 5-100 μM peptide or MNPs-DP 0.005-0.04 mg/ml", "method_in_brief": "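Recombinant tau K18+ (20 µM final, PBS pH 7.4) was aggregated with 40 µM ThT, 15 µM heparin and 1 mM DTT at 37°C with 700 rpm double orbital shaking. Test peptide was at 5–100 µM; nanoparticles at 0.005–0.04 mg/ml. For TEM, 6 µl sample went on glow-discharged carbon grids for 5 min, then 2% uranyl acetate for 2 min.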"}, "[3]": {"system": "tau K18^+ fibrils", "assay": "ThT fragmentation assay of preformed tau K18+ fibrils", "type": "biochemical"}, "[4]": {"system": "tau K18^+ fibrils", "assay": "TEM of preformed tau K18+ fibrils after treatment", "type": "biochemical", "settings": "7-DP 2.5-100 μM or MNPs-DP 0.005-0.02 mg/ml, 24 hours"}, "[5]": {"system": "tau K18^+ fibrils", "assay": "Dot blot with anti-amyloid OC antibody", "type": "biochemical", "settings": "7-DP 2.5-100 μM or MNPs-DP 0.005-0.02 mg/ml, 24 h"}, "[6]": {"system": "AD tau fibrils", "assay": "TEM of AD-extracted tau fibrils after treatment", "type": "biochemical", "settings": "0.02 mg/ml (86 μM 7-DP for MNPs-DP), 48 hours, 37°C; n = 10 images"}, "[7]": {"system": "C57BL/6J mice brain", "assay": "BBB penetration, Fe in brain by ICP-MS", "type": "in vivo, mouse", "settings": "10 mg/kg tail vein with intranasal mannitol; 2 hours; n = 3 per group", "method_in_brief": "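Wild-type C57BL/6J mice aged 2 months received 20 μl of 2% mannitol intranasally, then test nanoparticles at 10 mg/kg by tail vein; controls received PBS. Mice were euthanized after 2 h and perfused. Half-brains were dried at 105°C, digested in concentrated HNO3/HCl at 80°C for 2 h and diluted. Fe was quantified by ICP-MS.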"}, "[8]": {"assay": "Body weight of PS19 mice", "type": "in vivo, mouse", "settings": "10 mg/kg i.v. weekly for 10 weeks, with intranasal mannitol; n = 13 per group"}, "[9]": {"system": "PS19 mice", "assay": "Barnes maze test", "type": "in vivo, mouse", "settings": "10 mg/kg i.v. weekly for 10 weeks", "method_in_brief": "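Mice were seeded with K18+ fibrils (2-month males, 6-month females) and given weekly tail-vein 10 mg/kg for 10 weeks plus intranasal mannitol; PBS vehicle; C57BL/6J controls. Maze had 20 holes with an escape box. Acquisition was 10 trials (2/day, 15-min interval, 2 min each). Probe came 1 day later: tunnel replaced, 90 s, with primary latency and target-hole entries. Testing was blinded and randomized.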"}, "[10]": {"system": "PS19 mice", "assay": "Novel object recognition test", "type": "in vivo, mouse", "settings": "10 mg/kg i.v. weekly for 10 weeks, n = 13", "method_in_brief": "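PS19 mice seeded with K18+ fibrils, then weekly i.v. 10 mg/kg for 10 weeks with intranasal mannitol; PBS vehicle. Arena habituation was 10 min, 24 h before testing. Acquisition: two identical objects, 10 min. After 90 min in the home cage, retention: one familiar and one novel object, 10 min. Exploration was nose, mouth or forepaw contact. DR = TC/(TR + TC); […].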"}, "[11]": {"system": "PS19 mice", "assay": "Serum AST as index of hepatic toxicity", "type": "in vivo, mouse", "settings": "10 mg/kg i.v. weekly for 10 weeks; n = 13; ELISA"}, "[12]": {"system": "PS19 mice", "assay": "H&E histology of major organs", "type": "in vivo, mouse", "settings": "10 mg/kg i.v. weekly for 10 weeks", "method_in_brief": "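Seeded PS19 mice were treated weekly i.v. at 10 mg/kg for 10 weeks with intranasal mannitol. Heart, liver, spleen, lung and kidney (n = 3) were fixed in 4% buffered formalin at 4°C overnight and embedded in paraffin. Sections of 5 µm were stained with hematoxylin and eosin.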"}, "[13]": {"system": "phosphorylated tau (ptau) pSer^202/Thr^205", "assay": "AT8 immunohistochemistry of hippocampus", "type": "in vivo, mouse", "settings": "10 mg/kg i.v. weekly for 10 weeks; n = 6 per group", "method_in_brief": "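PS19 mice seeded stereotaxically with 1.5 µl recombinant K18+ tau fibril seeds (5 µg/µl). Dosing began 2 weeks later: tail-vein 10 mg/kg weekly for 10 weeks, with intranasal mannitol; vehicle was PBS. Brain sections were stained with AT8 (pSer202/Thr205) at 4°C overnight, then biotinylated anti-mouse secondary (1:1000, 1 h, 37°C). AT8-positive staining was quantified in hippocampal CA1 and CA3.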"}}, "data": [{"molecule": "COc1cc(/C=C/C(=O)CC(=O)/C=C/c2ccc(O)c(OC)c2)ccc1O", "note": "[curcumin]", "values": [{"measurement": "clinical efficacy", "setting": "[1]", "value": "have yet to show efficacy in treating disease"}]}, {"molecule": "CN(C)c1ccc2nc3ccc(=[N+](C)C)cc-3sc2c1", "note": "[methylene blue/LMTX, methylene blue]", "values": [{"measurement": "clinical efficacy", "setting": "[1]", "value": "have yet to show efficacy in treating disease"}]}, {"molecule": "MNPs-D-TLKIVWC [MNPs-DP]", "values": [{"measurement": "counts and length of tau K18+ fibrils (TEM)", "setting": "[2]", "value": "reduced the length of tau fibrils in a dose-dependent manner"}, {"measurement": "fragmentation of preformed tau K18+ fibrils, MNPs-DP and MNPs (ThT)", "setting": "[3]; 20 μM tau K18+ fibrils, MNPs-DP or MNPs 0.02 mg/ml, added at 10 hours, reference 50 μM 7-DP", "value": "fragmented preformed tau K18^+ fibrils as evidenced by the decrease of ThT signal"}, {"measurement": "dose-dependent ThT fluorescence intensity of tau K18+ fibrils", "setting": "[3]; 7-DP 2.5-100 μM or MNPs-DP 0.005, 0.01, 0.02 mg/ml", "value": "reduction of ThT fluorescence intensity"}, {"measurement": "dose-dependent number/abundance of tau K18+ fibrils under TEM", "setting": "[4]", "value": "reduction of the abundance of tau K18^+ fibrils and a concurrent increase in the number of globular species"}, {"measurement": "binding of anti-amyloid OC antibody to tau K18+ fibrils", "setting": "[5]", "value": "decrease of binding to anti-amyloid OC antibody"}, {"measurement": "fragmentation of AD-extracted tau fibrils by MNPs-DP or MNPs", "setting": "[6]", "value": "fragmented AD-extracted tau fibrils after a 48-hour incubation"}, {"measurement": "BBB penetration", "setting": "[7]", "value": "can cross the BBB"}, {"measurement": "body weight of PS19 mice", "setting": "[8]", "value": "consistent increase in body weights"}, {"measurement": "memory function in probe trial, overall", "setting": "[9]; compared with PBS-treated PS19 mice", "value": "comparable performance to WT mice and a significant improvement in memory function compared with PBS-treated PS19 mice"}, {"measurement": "latency time to find escape hole, learning period", "setting": "[9]; n = 13, 6 days", "value": "learned a new task quicker with a shorter latency time to find the escape hole compared to the vehicle- or naked MNP-treated PS19 mice"}, {"measurement": "exploration of novel versus familiar object", "setting": "[10]; 90-min interval", "value": "explored the novel object significantly longer than the familiar one"}, {"measurement": "discriminatory index (DI)", "setting": "[10]; versus vehicle", "value": "appeared to significantly improve the discriminatory index"}, {"measurement": "discriminatory ratio (DR)", "setting": "[10]; versus vehicle", "value": "appeared to significantly improve the discriminatory index (DI; Fig. 5G) and discriminatory ratio (DR)"}, {"measurement": "serum AST levels", "setting": "[11]", "value": "comparable to the vehicle groups"}, {"measurement": "histology of liver, spleen, heart, lung, kidney", "setting": "[12]; H&E, n = 3, 100 day post-injection", "value": "no evidence of toxic changes or cell death in cellular structures"}, {"measurement": "overall toxicity after 10 weeks", "setting": "[12]; PS19 mice", "value": "without apparent toxic side effects in other body systems"}, {"measurement": "AT8-positive tau pathology in hippocampus CA1 and CA3", "setting": "[13]", "value": "significantly limited tau pathology in both the CA1 and CA3 regions"}]}]}
